The source of these data is PMC6309961 (The Journal of pharmacy and pharmacology, 2017).

Assay type in all cases: biochemical
One data set concerns the target CYP2E1 (Homo sapiens, UniProt P05181). Description: index substrate turnover in pooled HLM, HPLC. The settings on record: for IC50: human, microsomes.
For another data set, the target named is T1, UGT2B15 (Homo sapiens, UniProt P54855).
T1 sequence (P54855 24-530): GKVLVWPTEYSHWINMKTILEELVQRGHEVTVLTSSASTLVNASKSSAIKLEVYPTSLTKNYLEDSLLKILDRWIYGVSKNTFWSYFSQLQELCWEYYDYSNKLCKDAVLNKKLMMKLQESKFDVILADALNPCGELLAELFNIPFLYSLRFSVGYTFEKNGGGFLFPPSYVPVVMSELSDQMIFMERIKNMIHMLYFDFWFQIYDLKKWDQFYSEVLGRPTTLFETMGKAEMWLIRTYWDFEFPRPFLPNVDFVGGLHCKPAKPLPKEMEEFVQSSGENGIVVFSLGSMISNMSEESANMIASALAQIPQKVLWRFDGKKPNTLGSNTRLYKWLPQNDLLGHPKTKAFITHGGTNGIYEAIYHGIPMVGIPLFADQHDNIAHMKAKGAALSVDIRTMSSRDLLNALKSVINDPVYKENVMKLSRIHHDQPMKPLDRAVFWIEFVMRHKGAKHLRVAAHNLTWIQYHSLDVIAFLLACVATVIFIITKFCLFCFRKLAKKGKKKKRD
Description: glucuronidation of index substrate in pooled HLM, HPLC-UV. The note with it: without preincubation; pH 7.5, 10 mM UDPGA, alamethicin. In a few lines:
(§1)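 Pooled HLMs (53 donors, 50–500 μg/ml) in 50 mm phosphate pH 7.5 with 5 mm MgCl2 and alamethicin […]. Test compound at 0–250 μm (seven levels) was dried, reconstituted in 1% methanol and not preincubated. Reactions started with UDPGA (10 mm final). Substrates: AZT (UGT2B7), oxazepam (UGT2B15). Acetonitrile stop (acidified for UGT2B7) with IS; HPLC-UV; duplicates; IC50 by nonlinear regression.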

A further data set concerns the target T2, UGT1A6 (Homo sapiens, UniProt P19224).
T2 sequence (P19224 27-532): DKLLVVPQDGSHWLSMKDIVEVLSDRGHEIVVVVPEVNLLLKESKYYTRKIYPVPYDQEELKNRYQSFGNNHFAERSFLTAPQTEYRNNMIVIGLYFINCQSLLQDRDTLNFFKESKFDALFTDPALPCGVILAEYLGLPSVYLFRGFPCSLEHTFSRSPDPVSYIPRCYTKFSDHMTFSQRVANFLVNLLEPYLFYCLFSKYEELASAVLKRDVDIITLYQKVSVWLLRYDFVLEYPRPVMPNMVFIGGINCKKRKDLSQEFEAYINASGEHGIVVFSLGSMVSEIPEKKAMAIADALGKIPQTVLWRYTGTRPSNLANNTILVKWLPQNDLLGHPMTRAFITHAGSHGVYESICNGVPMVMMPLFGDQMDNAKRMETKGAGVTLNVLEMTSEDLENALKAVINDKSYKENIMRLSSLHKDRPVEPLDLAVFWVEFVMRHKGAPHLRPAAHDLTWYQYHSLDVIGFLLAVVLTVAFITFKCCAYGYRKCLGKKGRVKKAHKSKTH
Description: glucuronidation of index substrate in pooled HLM, HPLC-UV. The note with it: without preincubation; pH 7.5, 10 mM UDPGA, alamethicin.

The next data set has as its target T3, CYP2B6 (Homo sapiens, UniProt P20813).
T3 sequence (P20813 1-491): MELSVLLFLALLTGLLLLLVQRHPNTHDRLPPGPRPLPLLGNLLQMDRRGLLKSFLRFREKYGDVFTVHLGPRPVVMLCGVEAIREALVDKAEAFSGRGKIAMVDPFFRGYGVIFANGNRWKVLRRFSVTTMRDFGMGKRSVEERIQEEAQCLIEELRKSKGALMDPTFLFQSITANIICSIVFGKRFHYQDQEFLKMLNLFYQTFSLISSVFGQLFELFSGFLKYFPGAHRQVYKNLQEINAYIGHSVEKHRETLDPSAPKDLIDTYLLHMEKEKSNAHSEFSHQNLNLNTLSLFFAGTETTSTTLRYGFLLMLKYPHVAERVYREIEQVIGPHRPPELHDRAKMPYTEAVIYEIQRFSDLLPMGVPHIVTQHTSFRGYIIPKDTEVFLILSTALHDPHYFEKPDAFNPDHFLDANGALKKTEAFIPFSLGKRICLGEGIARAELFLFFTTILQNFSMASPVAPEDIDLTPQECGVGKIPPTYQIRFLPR
Description: index substrate turnover in pooled HLM, HPLC. The note with it: microsomes. The essentials: (§2)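 Pooled HLMs (53 donors) in 50 mm phosphate pH 7.5 with 5 mm MgCl2, 0.5 mm NADP and an isocitrate/isocitric dehydrogenase regenerating system. Test compound at 0–600 μm (eight levels) was dried, reconstituted in 1% methanol, with or without 20-min 37°C preincubation. Substrates: phenacetin (1A2), bupropion (2B6), taxol (2C8), dextromethorphan (2D6). Acetonitrile stop (acidified for 2B6) with IS; HPLC-UV/fluorescence; duplicates; hyperbolic nonlinear-regression IC50.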

The target of the next data set is CYP2D6 (Homo sapiens, UniProt P10635). Description: index substrate turnover in pooled HLM, HPLC. The settings on record: microsomes. The essentials:
as §2

A further data set has as its target CYP2C9 (Homo sapiens, UniProt P11712). Description: index substrate turnover in pooled HLM, HPLC. The settings on record: microsomes.
In the next data set the target is T4, CYP2C8 (Homo sapiens, UniProt P10632).
T4 sequence (P10632 1-490): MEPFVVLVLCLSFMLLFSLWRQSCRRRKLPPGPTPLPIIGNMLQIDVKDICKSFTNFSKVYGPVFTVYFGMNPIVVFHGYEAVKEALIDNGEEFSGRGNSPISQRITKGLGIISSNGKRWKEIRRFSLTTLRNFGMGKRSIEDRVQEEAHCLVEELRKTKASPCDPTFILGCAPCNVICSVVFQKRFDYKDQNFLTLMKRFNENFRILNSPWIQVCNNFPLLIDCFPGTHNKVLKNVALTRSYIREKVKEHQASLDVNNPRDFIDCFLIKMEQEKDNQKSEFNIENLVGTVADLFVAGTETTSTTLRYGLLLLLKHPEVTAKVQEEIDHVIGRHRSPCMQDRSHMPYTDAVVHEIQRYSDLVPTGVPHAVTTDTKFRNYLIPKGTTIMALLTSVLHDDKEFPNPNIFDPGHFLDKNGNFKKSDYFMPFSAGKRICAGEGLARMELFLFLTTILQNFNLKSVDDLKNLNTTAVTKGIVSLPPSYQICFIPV
Description: index substrate turnover in pooled HLM, HPLC. The note with it: microsomes. In a few lines: as §2

The next data set addresses CYP2C19 (Homo sapiens, UniProt P33261). Description: index substrate turnover in pooled HLM, HPLC. The note with it: microsomes.
The next data set concerns the target T5, UGT2B7 (Homo sapiens, UniProt P16662).
T5 sequence (P16662 24-529): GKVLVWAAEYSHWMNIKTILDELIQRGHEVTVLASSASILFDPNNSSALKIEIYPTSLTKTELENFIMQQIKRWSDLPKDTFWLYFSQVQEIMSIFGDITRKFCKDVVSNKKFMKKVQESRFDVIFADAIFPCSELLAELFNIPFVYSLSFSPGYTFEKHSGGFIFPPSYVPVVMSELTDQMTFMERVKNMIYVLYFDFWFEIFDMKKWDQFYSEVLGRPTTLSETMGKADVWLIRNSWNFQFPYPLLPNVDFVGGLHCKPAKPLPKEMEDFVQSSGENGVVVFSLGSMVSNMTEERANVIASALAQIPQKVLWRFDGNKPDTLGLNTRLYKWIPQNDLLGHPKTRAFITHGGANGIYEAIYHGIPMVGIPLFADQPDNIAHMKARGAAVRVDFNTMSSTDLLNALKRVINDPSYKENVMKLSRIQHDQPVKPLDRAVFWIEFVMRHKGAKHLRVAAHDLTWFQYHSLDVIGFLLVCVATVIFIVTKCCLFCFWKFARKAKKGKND
Description: glucuronidation of index substrate in pooled HLM, HPLC-UV. The settings on record: without preincubation; pH 7.5, 10 mM UDPGA, alamethicin. In a few lines: as §1

The next data set has as its target T6, CYP1A2 (Homo sapiens, UniProt P05177).
T6 sequence (P05177 2-516): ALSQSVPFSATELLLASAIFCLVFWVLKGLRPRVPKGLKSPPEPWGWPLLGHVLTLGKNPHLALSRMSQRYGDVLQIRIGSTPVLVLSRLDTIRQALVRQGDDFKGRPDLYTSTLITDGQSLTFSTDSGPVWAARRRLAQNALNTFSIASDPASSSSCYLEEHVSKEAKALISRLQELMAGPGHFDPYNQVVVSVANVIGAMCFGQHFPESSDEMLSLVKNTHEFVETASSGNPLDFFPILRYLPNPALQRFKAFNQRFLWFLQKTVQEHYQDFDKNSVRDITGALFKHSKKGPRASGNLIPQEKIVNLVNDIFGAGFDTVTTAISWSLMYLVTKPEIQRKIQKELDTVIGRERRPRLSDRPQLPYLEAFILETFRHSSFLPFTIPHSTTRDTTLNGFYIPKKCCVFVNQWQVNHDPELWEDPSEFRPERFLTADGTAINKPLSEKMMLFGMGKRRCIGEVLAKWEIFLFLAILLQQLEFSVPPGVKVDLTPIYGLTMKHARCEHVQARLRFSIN
Description: index substrate turnover in pooled HLM, HPLC. The settings on record: microsomes. The essentials: as §2

Setting [1] is: without preincubation, 37 °C, solvent effect.

CYP2E1, sequence (P05181 whole entry): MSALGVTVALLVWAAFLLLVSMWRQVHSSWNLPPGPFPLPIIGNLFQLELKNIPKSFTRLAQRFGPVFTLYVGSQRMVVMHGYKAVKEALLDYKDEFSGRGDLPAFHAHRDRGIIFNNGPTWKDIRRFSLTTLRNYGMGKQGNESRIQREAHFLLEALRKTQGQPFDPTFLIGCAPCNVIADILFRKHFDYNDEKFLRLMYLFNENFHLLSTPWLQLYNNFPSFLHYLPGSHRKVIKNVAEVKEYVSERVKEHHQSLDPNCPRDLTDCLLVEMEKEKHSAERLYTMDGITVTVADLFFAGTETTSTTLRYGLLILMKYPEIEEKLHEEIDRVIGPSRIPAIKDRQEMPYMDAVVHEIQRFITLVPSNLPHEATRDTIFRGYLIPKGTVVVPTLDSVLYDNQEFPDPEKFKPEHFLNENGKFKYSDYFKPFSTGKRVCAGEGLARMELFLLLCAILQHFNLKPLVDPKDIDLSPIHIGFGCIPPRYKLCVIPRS
CYP2D6, sequence (P10635 whole entry): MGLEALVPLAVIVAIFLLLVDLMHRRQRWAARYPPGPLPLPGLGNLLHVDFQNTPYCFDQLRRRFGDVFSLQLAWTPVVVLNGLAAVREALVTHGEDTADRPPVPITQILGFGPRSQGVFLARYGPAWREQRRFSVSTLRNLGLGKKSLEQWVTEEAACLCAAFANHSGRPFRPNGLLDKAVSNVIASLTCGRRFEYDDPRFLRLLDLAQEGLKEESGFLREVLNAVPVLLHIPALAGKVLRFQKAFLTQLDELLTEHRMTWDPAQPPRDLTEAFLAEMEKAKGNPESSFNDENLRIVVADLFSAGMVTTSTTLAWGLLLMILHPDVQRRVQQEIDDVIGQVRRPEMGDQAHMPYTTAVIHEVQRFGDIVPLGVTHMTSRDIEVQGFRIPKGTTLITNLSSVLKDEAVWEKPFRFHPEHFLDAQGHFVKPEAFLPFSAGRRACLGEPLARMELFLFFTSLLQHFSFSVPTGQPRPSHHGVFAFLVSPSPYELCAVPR
CYP2C19, sequence (P33261 whole entry): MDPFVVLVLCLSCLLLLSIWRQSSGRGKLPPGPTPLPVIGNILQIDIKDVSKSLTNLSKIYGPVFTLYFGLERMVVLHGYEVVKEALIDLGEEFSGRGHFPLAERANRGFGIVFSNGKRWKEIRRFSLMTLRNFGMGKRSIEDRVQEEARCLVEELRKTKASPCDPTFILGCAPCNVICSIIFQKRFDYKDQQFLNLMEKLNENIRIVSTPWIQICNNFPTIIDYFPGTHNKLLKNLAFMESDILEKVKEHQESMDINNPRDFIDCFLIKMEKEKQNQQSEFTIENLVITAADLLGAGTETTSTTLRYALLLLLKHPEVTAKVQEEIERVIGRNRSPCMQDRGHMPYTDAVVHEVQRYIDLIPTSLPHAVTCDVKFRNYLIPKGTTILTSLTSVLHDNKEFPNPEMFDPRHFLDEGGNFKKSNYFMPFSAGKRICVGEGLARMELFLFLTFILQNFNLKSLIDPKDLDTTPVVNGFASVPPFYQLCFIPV
CYP2C9, sequence (P11712 whole entry): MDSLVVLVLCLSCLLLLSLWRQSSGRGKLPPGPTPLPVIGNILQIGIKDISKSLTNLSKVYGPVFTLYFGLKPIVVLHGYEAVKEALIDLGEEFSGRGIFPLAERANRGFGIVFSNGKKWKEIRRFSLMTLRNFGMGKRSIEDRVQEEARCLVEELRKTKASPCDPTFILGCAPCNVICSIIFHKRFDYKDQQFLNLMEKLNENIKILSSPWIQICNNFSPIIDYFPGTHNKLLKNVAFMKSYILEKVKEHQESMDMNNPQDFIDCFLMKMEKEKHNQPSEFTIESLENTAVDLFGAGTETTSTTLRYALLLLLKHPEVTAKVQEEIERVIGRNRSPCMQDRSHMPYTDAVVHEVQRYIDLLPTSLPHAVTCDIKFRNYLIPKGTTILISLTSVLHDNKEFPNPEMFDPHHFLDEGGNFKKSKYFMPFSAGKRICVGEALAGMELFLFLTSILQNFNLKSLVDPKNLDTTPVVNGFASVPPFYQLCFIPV

On to `C[S+](C)[O-]` [DMSO], for which the “DMSO / W/O (%)” value at CYP2E1 (setting [1]) was 0.06 % (v/v).
Turning to `O=c1cc(-c2ccc(O)c(O)c2)oc2cc(O)cc(O)c12` [luteolin], the 50% inhibitory concentration (IC50) was greater than 250 µM on UGT2B15; greater than 250 µM against UGT1A6; 103 µM at CYP2B6; 153 µM against CYP2D6; 28.9 µM on CYP2C9; 2.5 µM against CYP2C8. Also, the IC50 was 89.3 µM on CYP2E1, 47.9 µM at CYP2C19, greater than 250 µM on UGT2B7 and 3.5 µM against CYP1A2.
For the compound `CO` [methanol], the “MEOH / W/O (%)” value at CYP2E1 (setting [1]) was 0.63 % (v/v).
Turning to `O=c1c(O)c(-c2ccc(O)c(O)c2)oc2cc(O)cc(O)c12` [quercetin], the half-maximal inhibitory concentration (IC50) on UGT2B15 was greater than 250 µM; on CYP2B6 it was 89.2 µM; against CYP2D6 it was 234 µM; on CYP2C8, 2.4 µM; against CYP2E1, 66.2 µM; on CYP2C19, 140 µM. The IC50 on CYP1A2 worked out at 5.2 µM.
